Laboratory results taken from ChEMBL document CHEMBL1154690, “Identification of novel, selective, and stable inhibitors of class II histone deacetylases. Validation studies of the inhibition of the enzymatic activity of HDAC4 by small molecules as a novel approach for cancer therapy” (J Med Chem, 2009).

Tests used:
[1] = Metabolic stability in S9 fraction of human HACT116 cells assessed as half life by LC-MS/MS analysis; assay type: ADME, subcellular; conditions: S9 fraction of HACT116 (HCT116) cells
[2] = Inhibition of constitutively active mutant HDAC4 (653-1084) from Escherichia coli
Procedure, shortened: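 Bacterially expressed HDAC4 carrying an H-to-Y active-site mutation, giving a constitutively active mutant enzyme, was used in the enzymatic inhibition assay.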

[3] = Inhibition of wild type HDAC4 (653-1084) from Escherichia coli
Procedure, shortened: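 Wild-type HDAC4 expressed in bacteria was assayed with an unnatural trifluoroacetyl-lysine substrate to boost its enzymatic efficiency.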

[4] = Selectivity ratio of IC50 for Escherichia coli HDAC4 WT (653-1084) to IC50 for HDAC1
[5] = biological target: T1, Protein deacetylase HDAC6 (Homo sapiens, UniProt Q9UBN7); assay: Inhibition of HDAC6
T1 sequence (Q9UBN7 whole entry): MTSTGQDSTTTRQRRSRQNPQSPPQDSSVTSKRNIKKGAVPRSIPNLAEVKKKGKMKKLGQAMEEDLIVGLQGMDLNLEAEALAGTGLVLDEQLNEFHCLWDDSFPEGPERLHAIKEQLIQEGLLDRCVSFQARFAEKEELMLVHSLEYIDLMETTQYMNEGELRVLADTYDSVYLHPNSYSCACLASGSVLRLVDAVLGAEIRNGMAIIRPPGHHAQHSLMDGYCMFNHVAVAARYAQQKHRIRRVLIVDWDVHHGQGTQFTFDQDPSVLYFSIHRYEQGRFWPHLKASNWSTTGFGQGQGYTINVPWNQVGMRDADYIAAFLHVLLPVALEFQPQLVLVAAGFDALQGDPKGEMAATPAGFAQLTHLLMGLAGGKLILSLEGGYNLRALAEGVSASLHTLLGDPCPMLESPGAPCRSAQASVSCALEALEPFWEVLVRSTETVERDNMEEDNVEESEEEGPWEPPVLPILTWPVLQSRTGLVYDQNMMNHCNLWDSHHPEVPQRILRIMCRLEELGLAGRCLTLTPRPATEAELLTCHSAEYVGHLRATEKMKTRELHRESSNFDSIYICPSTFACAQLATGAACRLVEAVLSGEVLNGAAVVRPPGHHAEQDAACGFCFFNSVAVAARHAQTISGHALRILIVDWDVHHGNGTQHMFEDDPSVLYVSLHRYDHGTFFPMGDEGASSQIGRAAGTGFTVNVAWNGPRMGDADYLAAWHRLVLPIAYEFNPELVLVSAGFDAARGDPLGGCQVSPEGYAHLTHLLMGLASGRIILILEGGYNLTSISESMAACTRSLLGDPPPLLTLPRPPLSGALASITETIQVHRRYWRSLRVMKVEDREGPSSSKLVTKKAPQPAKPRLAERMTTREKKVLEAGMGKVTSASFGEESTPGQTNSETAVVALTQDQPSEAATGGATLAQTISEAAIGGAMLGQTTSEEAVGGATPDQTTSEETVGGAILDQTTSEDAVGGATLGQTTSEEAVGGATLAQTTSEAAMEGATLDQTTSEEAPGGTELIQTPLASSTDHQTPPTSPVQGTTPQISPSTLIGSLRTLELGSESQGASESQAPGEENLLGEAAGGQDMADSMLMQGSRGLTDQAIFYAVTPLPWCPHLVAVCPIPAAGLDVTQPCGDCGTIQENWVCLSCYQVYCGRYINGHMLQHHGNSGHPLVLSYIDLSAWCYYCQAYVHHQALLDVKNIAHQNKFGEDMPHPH

Histone deacetylase 1 [6] = biological target: T2, Histone deacetylase 1 (Homo sapiens, UniProt Q13547); assay: Inhibition of HDAC1
Histone deacetylase 1 [7] = biological target: T2, Histone deacetylase 1; assay: Inhibition of HDAC1 in human HCT116 cells assessed as inhibition of histone-H3 deacetylation after 24 hrs; assay type: cell-based, HCT-116
Procedure, shortened: (§1)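 HCT116 cells were exposed to inhibitor for 72 h in the proliferation assay, or for 24 h for the histone H3 and α-tubulin deacetylation read-outs. Medium was replaced with fresh inhibitor every 12 h throughout. EC50 was taken as the mean of two independent determinations.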

HCT-116 = assay: Antiproliferative activity against human HCT116 cells after 72 hrs; assay type: functional, cell-based; conditions: HCT-116, 72 h; procedure, shortened: as §1
[8] = biological target: T1, Protein deacetylase HDAC6; assay: Inhibition of HDAC6 in human HCT116 cells assessed as alpha-tubulin hyperacetylation after 24 hrs; assay type: cell-based, HCT-116; procedure, shortened: as §1
[9] = Metabolic stability in human HCT116 cells assessed as half life by LC-MS/MS analysis; assay type: ADME, cell-based, HCT-116

T2 sequence (Q13547 whole entry): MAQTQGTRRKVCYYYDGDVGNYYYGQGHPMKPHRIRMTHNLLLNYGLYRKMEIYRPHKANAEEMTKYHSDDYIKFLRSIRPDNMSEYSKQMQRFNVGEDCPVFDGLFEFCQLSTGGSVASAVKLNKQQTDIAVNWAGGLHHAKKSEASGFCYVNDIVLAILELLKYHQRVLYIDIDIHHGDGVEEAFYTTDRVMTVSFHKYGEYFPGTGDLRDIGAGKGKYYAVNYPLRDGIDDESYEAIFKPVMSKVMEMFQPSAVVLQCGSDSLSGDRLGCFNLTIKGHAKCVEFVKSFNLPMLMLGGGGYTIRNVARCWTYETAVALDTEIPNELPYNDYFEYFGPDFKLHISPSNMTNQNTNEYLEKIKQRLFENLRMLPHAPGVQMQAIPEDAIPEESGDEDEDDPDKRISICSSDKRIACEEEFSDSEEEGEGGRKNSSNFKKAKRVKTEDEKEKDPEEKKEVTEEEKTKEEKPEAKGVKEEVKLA

Row | SMILES | half-life [1] [h] | IC50 [2] [µM] | IC50 [3] [µM] | Ratio IC50 [4] | IC50 [5] [µM] | IC50 (Histone deacetylase 1 [6]) [µM] | EC50 (Histone deacetylase 1 [7]) [µM] | EC50 (HCT-116) [µM] | EC50 [8] [µM] | half-life [9] [h]
1 | COc1cccc(-c2ccc(C(=O)C(F)(F)F)s2)c1 | – | > 5 | 3.8 | – | 3.1 | > 10 | – | – | – | –
2 | COc1ccccc1-c1ccc(C(=O)C(F)(F)F)s1 | – | 3.5 | > 10 | – | 6.3 | > 10 | – | – | – | –
3 | O=C(c1ccc(-c2ccccc2)s1)C(F)(F)F | – | 2.8 | 2.8 | – | 0.17 | > 20 | – | – | – | –
4 | COc1ccc(-c2ccc(C(=O)C(F)(F)F)s2)cc1 | – | > 1 | 0.11 | – | > 1 | > 1 | – | – | – | –
5 | O=C(c1ccc(-c2ccc3c(c2)OCCO3)s1)C(F)(F)F | – | 1.4 | > 10 | – | 0.037 | > 10 | – | – | – | –
6 | O=C(c1ccc(-c2ccccn2)s1)C(F)(F)F | – | > 1 | 0.54 | – | > 1 | > 1 | – | – | – | –
7 | O=C(c1cc(-c2ccccc2)cs1)C(F)(F)F | – | > 10 | 3.2 | – | 1.9 | > 10 | – | – | – | –
8 | O=C(c1ccc(-c2ccc3[nH]ccc3c2)s1)C(F)(F)F | – | 6.2 | > 10 | – | > 5 | > 10 | – | – | – | –

Now from value to compound:

Row | half-life [1] [h] | IC50 [2] [µM] | IC50 [3] [µM] | Ratio IC50 [4] | IC50 [5] [µM] | IC50 (Histone deacetylase 1 [6]) [µM] | EC50 (Histone deacetylase 1 [7]) [µM] | EC50 (HCT-116) [µM] | EC50 [8] [µM] | half-life [9] [h] | SMILES
9 | > 2 | 0.68 | 0.06 | – | – | – | – | – | – | – | O=C(c1ccc(-c2nc(CS(=O)(=O)Cc3ccc(F)cc3)no2)s1)C(F)(F)F
10 | 0.25 | 0.19 | 0.13 | 25 | 0.21 | 3.7 | – | – | – | – | O=C(c1cnc(-c2ccccc2)s1)C(F)(F)F
11 | 0.167 | 0.054 | 0.16 | – | 0.015 | 0.91 | – | – | – | – | O=C(c1ccc(-c2ccc3nccnc3c2)s1)C(F)(F)F
12 | > 2 | 0.78 | 0.024 | > 100 | 0.23 | 2.7 | 9 | 12.8 | 0.64 | – | CS(=O)(=O)Cc1noc(-c2ccc(C(=O)C(F)(F)F)s2)n1
13 | 0.867 | 1 | 0.035 | – | – | – | – | – | – | 6 | O=C(c1ccc(-c2nc(CS(=O)(=O)c3cccs3)no2)s1)C(F)(F)F
14 | > 2 | 0.014 | 0.16 | – | 0.041 | 2.7 | – | – | – | 8 | N#Cc1ccc(-c2ccc(C(=O)C(F)(F)F)s2)cc1
15 | – | 0.52 | 0.03 | – | – | – | – | – | – | – | CCCS(=O)(=O)Cc1noc(-c2ccc(C(=O)C(F)(F)F)s2)n1
16 | – | 0.096 | 0.31 | – | 0.07 | 12.8 | > 50 | > 50 | 1 | 11 | O=C(O)c1cccc(-c2ccc(C(=O)C(F)(F)F)s2)c1
17 | > 2 | 0.012 | 0.072 | – | 0.029 | > 10 | – | – | – | – | CC(=O)c1ccc(-c2ccc(C(=O)C(F)(F)F)s2)cc1
18 | 0.25 | 0.087 | 0.098 | – | – | – | – | – | – | – | CN(Cc1ccc2nccnc2c1)C(=O)c1ccc(C(=O)C(F)(F)F)s1
19 | – | 0.06 | 0.074 | – | 0.027 | 2.5 | – | – | – | – | O=C(O)c1ccc(-c2ccc(C(=O)C(F)(F)F)s2)cc1
